{
  "source": "PubChem BioAssay AID652163",
  "about": "(Broad Institute, 2013)",
  "note": "The whole screen tested about 360,000 compounds, of which about 500 (0.14%) were called active. This is one part of a sample in which actives are shown more often than they occur. Unmarked numbers belong to inactive results.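 How the source made its calls: active means mean inhibition of at least 70% across replicates, with every replicate also reaching that level; inconclusive means mean inhibition reaches 70% but some replicates fall short; inactive means mean inhibition below 70%.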",
  "data": [
    {"molecular_target": "Protein S100-A4 (Homo sapiens) (UniProt P26447)", "sequence (P26447 whole entry, looked up)": "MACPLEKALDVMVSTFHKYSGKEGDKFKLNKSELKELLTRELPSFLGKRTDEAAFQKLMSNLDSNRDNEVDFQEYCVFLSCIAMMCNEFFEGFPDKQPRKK", "assay": "inhibitors of S100A4-myosin IIA peptide binding, primary screen, biochemical, fluorescence polarization, TAMRA-MyoIIA peptide (AID 652163)", "settings": "at 10.7 µM, stronger effect = higher value", "method_in_brief": "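Material: S100A4 monomer (human). Medium: Calcium-containing HEPES buffer, pH 7.2. Probe or stimulus: labelled myosin peptide probe, 5 nM. Compound dosing: one concentration per compound. Timing: polarization read 5 min after assay mix addition, stable 5–60 min. Benchmarks: DMSO as neutral control, TFP as positive control.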", "values": [
      {"smiles": "COc1ccc2c3c([nH]c2c1)[C@@H](CO)N(C(=O)c1cccc(F)c1)CC31CN(C(C)=O)C1", "inhibition": "-5.37%"},
      {"smiles": "COc1ccccc1S(=O)(=O)N[C@@H]1C=C[C@H](CC(=O)N2CCN(C)CC2)O[C@@H]1CO", "inhibition": "59.7%"},
      {"smiles": "C[C@@H]1CN([C@H](C)CO)C(=O)c2cccc(NC(=O)c3ccncc3)c2O[C@@H]1CN(C)C", "inhibition": "111% (active)"},
      {"smiles": "Cc1noc(C)c1NC(=O)Nc1ccc2c(c1)C(=O)N([C@H](C)CO)C[C@@H](C)[C@@H](CN(C)S(=O)(=O)c1ccc(Cl)cc1)OCCCC[C@H](C)O2", "inhibition": "108% (active)"},
      {"smiles": "CN1CCN(C(=O)C[C@@H]2CC[C@@H]3[C@@H](COc4ccc(NC(=O)c5ccc(F)c(F)c5)cc4C(=O)N3C)O2)CC1", "inhibition": "-20.1%"},
      {"smiles": "CCCC#Cc1ccc([C@@H]2[C@@H](CO)N3C(=O)CN(C(=O)Nc4ccc(F)cc4)C[C@@H]23)cc1", "inhibition": "5.06%"},
      {"smiles": "CCCC(=O)N1CC2(C1)CN(C(=O)Nc1cccc(F)c1)[C@@H](CO)c1c2c2ccc(OC)cc2n1C", "inhibition": "14.3%"},
      {"smiles": "CC(C)(O)C#Cc1ccc([C@H]2[C@H]3CN(C(=O)c4ccncc4)CCCCN3[C@H]2CO)cc1", "inhibition": "-11.2%"},
      {"smiles": "CN1C(=O)c2cc(NC(=O)C3CCOCC3)ccc2OC[C@@H]2O[C@H](CC(=O)NCc3ccccc3F)CC[C@H]21", "inhibition": "4.38%"},
      {"smiles": "O=C(C[C@@H]1CC[C@@H]2[C@H](COC[C@@H](O)CN2S(=O)(=O)c2ccccc2)O1)NCC1CCCCC1", "inhibition": "-4.89%"},
      {"smiles": "N[C@@H]1CC[C@H](CCn2cc(C3CC3)nn2)O[C@@H]1CO", "inhibition": "5.57%"},
      {"smiles": "Cc1noc(C)c1NC(=O)N(C)C[C@@H]1OCCCC[C@H](C)Oc2ccc(NC(=O)CCC(F)(F)F)cc2C(=O)N([C@@H](C)CO)C[C@@H]1C", "inhibition": "5.68%"},
      {"smiles": "Cc1noc(C)c1S(=O)(=O)N(C)C[C@@H]1OCCCC[C@H](C)Oc2ccc(NC(=O)NC3CCCCC3)cc2C(=O)N([C@@H](C)CO)C[C@H]1C", "inhibition": "-8.81%"},
      {"smiles": "C[C@@H]1CN([C@H](C)CO)C(=O)Cc2cc(NS(=O)(=O)c3ccc(Cl)cc3)ccc2O[C@@H]1CN(C)C", "inhibition": "-3.76%"},
      {"smiles": "C[C@@H]1CN([C@@H](C)CO)C(=O)c2cc(C3=CCCC3)cnc2O[C@H]1CN(C)Cc1ccccc1F", "inhibition": "0.298%"},
      {"smiles": "O=C([C@@H]1[C@@H](CO)[C@@H]2Cn3c(ccc(-c4ccccc4F)c3=O)[C@H]1N2C(=O)C1CCC1)N1CCCCC1", "inhibition": "3.88%"},
      {"smiles": "COc1cccc(C(=O)Nc2ccc3c(c2)OC[C@H](C)NC[C@H](C)[C@H](OC)CN(C)C3=O)c1", "inhibition": "-5.1%"},
      {"smiles": "COc1ccc(C(=O)Nc2ccc3c(c2)OC[C@H](C)N(C(C)=O)C[C@@H](C)[C@@H](OC)CN(C)C3=O)cc1", "inhibition": "-16%"},
      {"smiles": "C[C@H]1CCCCO[C@@H](CN(C)C(=O)C2CCCCC2)[C@@H](C)CN([C@@H](C)CO)C(=O)c2cc(NS(=O)(=O)c3cccs3)ccc2O1", "inhibition": "-3.65%"},
      {"smiles": "COC(=O)C(CC#Cc1ccc2c(c1)[C@]1(C(=O)N2)[C@H](c2ccccc2OCCO)N2[C@H](c3ccccc3)[C@H](c3ccccc3)OC(=O)[C@H]2[C@@H]1C(N)=O)C(=O)OC", "inhibition": "-5.68%"},
      {"smiles": "C[C@@H]1CCCCO[C@H](CN(C)Cc2ccccc2)[C@H](C)CN([C@H](C)CO)C(=O)c2cc(NS(=O)(=O)c3ccc(Cl)cc3)ccc2O1", "inhibition": "-1.24%"},
      {"smiles": "CCCN1C[C@@H](C)[C@@H](OC)CN(C)C(=O)c2cc(NC(=O)CC(F)(F)F)ccc2OC[C@H]1C", "inhibition": "-32.9%"},
      {"smiles": "CN1CCN(C(=O)C[C@@H]2C=C[C@@H](NS(=O)(=O)c3cccc(F)c3)[C@@H](CO)O2)CC1", "inhibition": "103% (active)"},
      {"smiles": "Cc1cccc(S(=O)(=O)N2C[C@@H]3[C@H](c4ccccc42)[C@@H](CO)N3C(=O)c2ccccc2)c1", "inhibition": "3.03%"},
      {"smiles": "COc1ccc(CN(C)C[C@H]2Oc3ccc(NS(=O)(=O)c4ccc(C)cc4)cc3C(=O)N([C@@H](C)CO)C[C@H]2C)cc1", "inhibition": "-4.3%"},
      {"smiles": "COc1cccc(CC2(CO)CCCN(CC3=Cc4cc(OC)ccc4OC3)C2)c1", "note": "(stereo not given)", "inhibition": "-14.5%"},
      {"smiles": "C[C@H](CO)N1C[C@H](C)[C@@H](CN(C)Cc2ccncc2)Oc2cc(Br)ccc2S1(=O)=O", "inhibition": "-8.65%"},
      {"smiles": "C[C@@H]1CN([C@@H](C)CO)C(=O)c2cccc(NC(=O)Nc3ccc(F)cc3)c2O[C@@H]1CN(C)Cc1ccc(C(=O)O)cc1", "inhibition": "16.9%"},
      {"smiles": "CCCC(=O)Nc1ccc2c(c1)C(=O)N(C)C[C@H](OC)[C@@H](C)CN(C(C)=O)[C@H](C)CO2", "inhibition": "3.22%"},
      {"smiles": "COc1ccc(NC(=O)N[C@H]2CC[C@@H](CCNS(=O)(=O)c3cccc(Cl)c3)O[C@H]2CO)cc1", "inhibition": "18.1%"},
      {"smiles": "C[C@H]1CCCCO[C@H](CN(C)S(C)(=O)=O)[C@@H](C)CN([C@@H](C)CO)C(=O)c2cc(NC(=O)C3CCCCC3)ccc2O1", "inhibition": "3.69%"},
      {"smiles": "CO[C@H]1CN(C)C(=O)c2cc(NS(=O)(=O)c3ccc(C)cc3)ccc2OC[C@H](C)NC[C@H]1C", "inhibition": "7.5%"},
      {"smiles": "O=C(NCC1CC1)[C@@H]1[C@@H](CO)[C@@H]2Cn3c(ccc(-c4ccccc4)c3=O)[C@H]1N2C(=O)C1CC1", "inhibition": "5.45%"},
      {"smiles": "COc1cccc(S(=O)(=O)N[C@@H]2C=C[C@H](CC(=O)NC3CCC3)O[C@@H]2CO)c1", "inhibition": "11.1%"},
      {"smiles": "COCC#Cc1cnc2c(c1)C(=O)N([C@@H](C)CO)C[C@@H](C)[C@H](CN(C)C(=O)Nc1ccccc1OC)O2", "inhibition": "5.05%"},
      {"smiles": "C[C@@H]1CN([C@H](C)CO)C(=O)c2cc(NC(=O)Nc3ccc(F)cc3)ccc2O[C@@H](C)CCCCO[C@H]1CN(C)Cc1ccc(Cl)c(Cl)c1", "inhibition": "4.63%"},
      {"smiles": "C[C@@H]1CN([C@@H](C)CO)C(=O)c2cc(NC(=O)c3ccncc3)ccc2O[C@@H]1CN(C)Cc1ccncc1", "inhibition": "106% (active)"},
      {"smiles": "O=C(N[C@@H]1CC[C@@H](CC(=O)N2CCc3ccccc3C2)O[C@@H]1CO)C1CCOCC1", "inhibition": "13.9%"},
      {"smiles": "COc1ccc(CN(C)C[C@H]2Oc3c(NS(=O)(=O)c4ccc(C)cc4)cccc3C(=O)N([C@@H](C)CO)C[C@@H]2C)cc1", "inhibition": "-5.34%"},
      {"smiles": "C/C=C/c1ccc([C@H]2[C@@H](CO)N[C@@H]2CN(CC)C(=O)CN2CCOCC2)cc1", "inhibition": "-4.11%"},
      {"smiles": "CN1CCN(C(=O)C[C@H]2CC[C@H]3[C@@H](COC[C@H](O)CN3C(=O)c3ccc(F)cc3)O2)CC1", "inhibition": "-6.97%"},
      {"smiles": "CCCNC(=O)[C@@H]1[C@@H](CO)[C@@H]2Cn3c(cccc3=O)[C@H]1N2C(=O)C1CCC1", "inhibition": "6.67%"},
      {"smiles": "CO[C@@H]1CN(C)C(=O)c2cc(NC(=O)c3cc(C)on3)ccc2OC[C@@H](C)N(C(C)=O)C[C@@H]1C", "inhibition": "-1.83%"},
      {"smiles": "CC(C)NC(=O)N(C)C[C@H]1Oc2ccc(NS(C)(=O)=O)cc2CC(=O)N([C@@H](C)CO)C[C@@H]1C", "inhibition": "6.04%"},
      {"smiles": "C[C@@H]1CCCCO[C@@H](CN(C)C(=O)C2CCCCC2)[C@@H](C)CN([C@H](C)CO)C(=O)c2cc(NC(=O)c3ccccc3)ccc2O1", "inhibition": "5.47%"},
      {"smiles": "CCOc1ccc(N(CC(=O)NCCOc2ccccc2OC)S(=O)(=O)c2ccccc2)cc1", "inhibition": "116% (active)"},
      {"smiles": "CO[C@@H]1CN(C)C(=O)c2cc(NC(=O)C3CCC3)ccc2OC[C@H](C)N(C(=O)CN(C)C)C[C@@H]1C", "inhibition": "1.09%"},
      {"smiles": "N#C[C@@H]1[C@H](c2ccccc2C2=CCCCC2)[C@@H](CO)N1S(=O)(=O)c1cccc(F)c1", "inhibition": "124% (active)"},
      {"smiles": "CCCNC(=O)N1[C@@H]2CN(C)c3ccccc3[C@@H]2[C@@H]1CO", "inhibition": "7.1%"},
      {"smiles": "CC(C)CC#Cc1ccc([C@H]2[C@H]3CN(C(=O)c4cnccn4)CC(=O)N3[C@H]2CO)cc1", "inhibition": "1.39%"},
      {"smiles": "Cc1ccc(S(=O)(=O)N(C)C[C@H]2Oc3ccc(NC(=O)Cc4cn(C)c5ccccc45)cc3CC(=O)N([C@@H](C)CO)C[C@H]2C)cc1", "inhibition": "12.9%"},
      {"smiles": "CC(C)C#Cc1ccc2c(c1)O[C@@H](CN(C)C(=O)Nc1ccccc1)[C@H](C)CN([C@H](C)CO)S2(=O)=O", "inhibition": "15.5%"},
      {"smiles": "CC(C)[C@@H]1COCn2nncc2CCCC(=O)N1", "inhibition": "-3.23%"},
      {"smiles": "COc1ccc(NC(=O)N(C)C[C@@H]2OCCCC[C@@H](C)Oc3ccc(NC(=O)C4CCCCC4)cc3C(=O)N([C@@H](C)CO)C[C@@H]2C)cc1", "inhibition": "2.51%"},
      {"smiles": "C[C@@H]1CN([C@@H](C)CO)C(=O)c2cc(NC(=O)c3ccncc3)ccc2O[C@H]1CN(C)Cc1ccc(C(=O)O)cc1", "inhibition": "3.13%"},
      {"smiles": "C[C@H](O)C#Cc1ccc2c(c1)O[C@H](CN(C)Cc1ccccn1)[C@H](C)CN([C@H](C)CO)S2(=O)=O", "inhibition": "-12.6%"},
      {"smiles": "COc1ccccc1-c1cnc2c(c1)C(=O)N([C@@H](C)CO)C[C@H](C)[C@H](CN(C)CC1CCOCC1)O2", "inhibition": "-4.73%"},
      {"smiles": "COc1ccccc1NC(=O)N[C@H]1CC[C@H](CCNS(=O)(=O)c2ccc(Cl)cc2)O[C@H]1CO", "inhibition": "107% (active)"},
      {"smiles": "C[C@@H]1CN([C@@H](C)CO)C(=O)Cc2cc(NC(=O)Cc3ccccc3)ccc2O[C@@H]1CN(C)C(=O)Nc1ccc2c(c1)OCO2", "inhibition": "-20.2%"},
      {"smiles": "CCCNC(=O)N1CC(=O)N2[C@@H](CO)[C@H](c3ccc(-c4ccc(C)cc4)cc3)[C@@H]2C1", "inhibition": "14%"},
      {"smiles": "C[C@H](CO)N1C[C@H](C)[C@H](CN(C)S(=O)(=O)c2cccs2)OCCCC[C@H](C)Oc2ccc(NC(=O)CCCN(C)C)cc2C1=O", "inhibition": "1.4%"},
      {"smiles": "C[C@H]1CN([C@@H](C)CO)C(=O)c2cc(C#CC3CCCC3)cnc2O[C@H]1CN(C)C(=O)c1ccncc1", "inhibition": "11.5%"},
      {"smiles": "CC(C)NC(=O)N(C)C[C@@H]1Oc2cc(C#C[C@H](C)O)ccc2S(=O)(=O)N([C@@H](C)CO)C[C@H]1C", "inhibition": "-1.62%"},
      {"smiles": "Cc1ccccc1-c1ccc2c(c1)O[C@@H](CN(C)C(=O)Nc1ccc(F)cc1)[C@H](C)CN([C@@H](C)CO)S2(=O)=O", "inhibition": "-6.84%"},
      {"smiles": "CO[C@H]1CN(C)C(=O)c2cc(NC(=O)Nc3ccc4c(c3)OCO4)ccc2OC[C@@H](C)NC[C@@H]1C", "inhibition": "127% (active)"}
    ]}
  ]
}
